TAAR1 antagonist – human TAAR1 antagonists, primary screen, Fluo-8 calcium fluorescence, CHO RD-HGA16 cells; Trace amine-associated receptor 1 (Homo sapiens), Q96RJ0; antagonist; inhibition, % at 3 µM; actives 1.5% (n = 360,000);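 active = inhibition above a per-plate cutoff, the mean inhibition of test compounds on that plate plus 3 SD, cut at about 49% in these data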
Target sequence (Q96RJ0 whole entry, looked up): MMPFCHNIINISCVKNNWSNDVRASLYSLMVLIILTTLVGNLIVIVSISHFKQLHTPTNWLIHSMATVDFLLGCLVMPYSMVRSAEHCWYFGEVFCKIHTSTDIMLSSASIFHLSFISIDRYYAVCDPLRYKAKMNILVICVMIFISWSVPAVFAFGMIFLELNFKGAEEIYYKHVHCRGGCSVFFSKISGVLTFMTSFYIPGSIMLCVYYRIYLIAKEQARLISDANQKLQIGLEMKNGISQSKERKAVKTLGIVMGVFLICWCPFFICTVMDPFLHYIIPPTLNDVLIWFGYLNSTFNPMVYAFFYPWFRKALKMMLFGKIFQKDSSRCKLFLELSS
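Test system: RD-HGA16 CHO cells with stable hTAAR1 and Gα16 / Probe or stimulus: EC80 β-phenethylamine stimulus / Times: seeding 17-24 h prior, 75-min 37 °C, 30-min RT dye loading / Detection: Fluo-8 calcium-sensitive fluorescence / Read-out basis: % inhibition scaled between DMSO and EC80 PEA controls / Repeats: singlicate, one well per test compound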
TAAR1 agonist – human TAAR1 agonists, primary screen, Fluo-8 calcium fluorescence, CHO RD-HGA16 cells; Trace amine-associated receptor 1 (Homo sapiens), Q96RJ0; vehicle wells 0%, saturating PEA agonist 100%; activation, % at 3 µM; actives 0.99% (n = 360,000);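 active = activation above the mean activation of all test compounds in the run plus 3 SD, cut at about 38% in these data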
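Assay system: CHO-derived RD-HGA16 cells with stable Gα16 and human TAAR1; timing: 17-24 h seeding, 75 min 37 °C dye, 30 min RT; read-out: % activation from peak over basal fluorescence ratio, DMSO-to-PEA scaled; measured by: kinetic Fluo-8 calcium fluorescence; benchmarks: low control DMSO, high control PEA (EC100); doses: 3 µM single concentration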
OX1R antag-1 – OX1R (HCRTR1) antagonists, primary screen, fluorescence, CHO/OX1R cells, Fluo-8 calcium, orexin A; Fluo-8 calcium fluorescence; inhibition, % at 5 µM; actives 0.43% (n = 330,000);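 active = inhibition above its plate's threshold, mean inhibition of all tested compounds on the plate plus 3 SD, cut at about 37% in these data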
GPR7 antagonist – GPR7 receptor antagonists, primary screen, cell-based, fluorescence, single concentration; inhibition, % at 4.4 µM; AID 1861, 2009; actives 1.1% (n = 290,000); GPR7-expressing cells, fluorescence antagonist assay; in the data active = inhibition above about 16%, passing the limit was not always enough;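 also: cells stimulated with the agonist NPW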
Target sequence (P48145 whole entry, looked up): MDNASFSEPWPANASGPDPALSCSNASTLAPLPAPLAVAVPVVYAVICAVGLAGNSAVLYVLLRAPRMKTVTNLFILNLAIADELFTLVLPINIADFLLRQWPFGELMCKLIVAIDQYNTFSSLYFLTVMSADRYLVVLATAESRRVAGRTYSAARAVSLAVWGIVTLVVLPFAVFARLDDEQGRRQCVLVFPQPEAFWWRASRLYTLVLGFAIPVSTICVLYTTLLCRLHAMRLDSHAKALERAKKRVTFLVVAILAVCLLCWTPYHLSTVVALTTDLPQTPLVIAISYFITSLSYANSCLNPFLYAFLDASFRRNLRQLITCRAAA
CHO parental Ca – ATP-evoked calcium signal inhibitors, parental CHO, primary screen, counter-screen for OX1R antagonist project, cell-based, fluorescence, Fluo-8 calcium dye; parental CHO-K1, ATP-induced calcium, Fluo-8 fluorescence; inhibition, % at 5.6 µM; AID 463079, 2010; actives 0.63% (n = 330,000);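 active = inhibition above that plate's mean sample inhibition plus 3 SD, cut at about 26% in these data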
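test system = CHO parental line | reagent = ATP stimulus | measured by = intracellular calcium via Fluo-8 no-wash fluorescent dye | control set = ATP and no-ATP DMSO wells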
OX1R antag-2 – antagonists of human orexin 1 receptor (OX1R); Orexin/Hypocretin receptor type 1 (Homo sapiens), O43613; OX1R-expressing cells, FRET antagonist read-out; inhibition, % at 6.6 µM; actives 1.8% (n = 330,000); in the data active = inhibition mostly above about 38%, no sharp cut-off; inactive = mostly below about 40%
Of the large screens only hits and unclear results are named; the others gave an inactive call. Only some compounds are listed: those with a hit (about 4.6% of all), similar ones and a draw of the others.

COc1cc([N+](=O)[O-])ccc1NC(=O)CCCOc1cccc(C)c1	TAAR1 antagonist 106
Cc1coc2c(C)c3oc(=O)c(CC(=O)N[C@@H](CC(C)C)C(=O)O)c(C)c3cc12	none
Nc1nonc1-n1nnc(C(=O)N/N=C/c2cccnc2)c1CSc1ccc(Cl)cc1	TAAR1 antagonist 56.3, OX1R antag-2 47.5
CNc1nc(SCC(=O)Nc2ccc(Cl)c(Cl)c2)nc(N2CCOCC2)n1	none
COc1ccc(-c2c(C#Cc3ccsc3)c3cc(-c4ccc5[nH]ccc5c4)ccc3n2C)cc1	none (no result: GPR7 antagonist)
C=CCn1c(N)cc(=O)nc1SCC(=O)Nc1ccc(C)cc1	none
COc1cccc(-c2cnc3c(NC=O)cc(-c4ccccc4Oc4ccccc4)cn23)c1	none (no result: OX1R antag-1, GPR7 antagonist, CHO parental Ca, OX1R antag-2)
COc1ccccc1NC(=O)N1CCc2[nH]c3ccc(F)cc3c2C1	TAAR1 agonist 43
O=C(CCCCCn1c(=S)[nH]c2ccc(Br)cc2c1=O)NCC1CCCO1 (configuration not stated)	none
CC(C)C[C@@H](CN1CCCC1CN1C(=S)NC[C@@H]1Cc1ccc(O)cc1)N1C[C@H](Cc2ccc(O)cc2)N(CC2CCCCC2)C1=S (some centres not stated)	none (no result: OX1R antag-1, GPR7 antagonist, CHO parental Ca, OX1R antag-2)
O=C(N/N=C/c1ccc(COc2ccc(Br)cc2)o1)c1ccco1	none
CN1CCN(c2ccccc2NC(=O)c2cccc([N+](=O)[O-])c2)CC1	none
COc1ccc(CN2C(=O)[C@@H]3Cc4c([nH]c5ccccc45)C(C)(C)N3C2=O)cc1	none (no result: GPR7 antagonist)
CCC(CO)Oc1cc(NCc2ccc(C(C)(C)C)cc2)c2ncn(C(C)C)c2c1 (configuration not stated)	CHO parental Ca 50 (no result: GPR7 antagonist)
CCc1cc2c(NC(Cc3ccccc3)C(=O)O)nc(C)nc2s1 (configuration not stated)	none
COc1ccc(S(=O)(=O)N2CCN(C(=O)c3cc(-c4ccc(Br)cc4)n[nH]3)CC2)cc1OC	TAAR1 antagonist 62
CCOC(=O)c1ccc(NC(=O)N2CCc3ccccc32)cc1	none
C=C(C)c1cccc(C(C)(C)NC(=O)N2CCN(c3ccccc3OC)CC2)c1	none
COc1cc(C(=O)CSc2nncn2C)cc(OC)c1OC	none
COc1cc2ccc(CC(=O)O)cc2cc1OC	none (no result: OX1R antag-1, GPR7 antagonist, CHO parental Ca, OX1R antag-2)
O=C(O)c1ccc(N/N=C/C=C/c2ccc([N+](=O)[O-])o2)cc1	OX1R antag-1 49, CHO parental Ca 52
CC1CCCC(C)N1/N=C/c1ccccc1Br (configuration not stated)	none
O=C1Cc2cccc(=O)c(O)c2C(=O)O1	none (no result: OX1R antag-1, GPR7 antagonist, CHO parental Ca, OX1R antag-2)
COc1ccccc1N1CCN(C(=O)c2cn(Cc3ccccc3)nc2-c2cccnc2)CC1	TAAR1 agonist 46.8 (no result: GPR7 antagonist)
O=C(CCN=C1NS(=O)(=O)c2ccccc21)OCc1nnc(-c2ccc([N+](=O)[O-])cc2)o1	OX1R antag-2 63.1 (no result: GPR7 antagonist)
O=c1c2ccccc2sn1-c1cccc(Cl)c1	TAAR1 agonist 39 (no result: OX1R antag-1, GPR7 antagonist, CHO parental Ca, OX1R antag-2)
C=CCn1c(SCC(=O)N2CCCC2=O)nc2sc(CC)cc2c1=O	none (no result: GPR7 antagonist)
Cc1ccc(Nc2nc(NCCO)c3ccccc3n2)cc1C	TAAR1 agonist 38.8
O=S(=O)(NCc1ccccc1)c1cccc2nsnc12	none
CC(=O)Nc1ccc(/C=C(\C#N)C(=O)NC2CCCCC2C)cc1 (configuration not stated)	GPR7 antagonist 20.1
O=C(NCc1nnc(SCC(=O)N2CCCc3ccccc32)n1-c1ccccc1)c1cccc2ccccc12	TAAR1 antagonist 50.1
CCC(=O)Nc1cccc(C(=O)OCc2cccc([N+](=O)[O-])c2)c1	none (no result: OX1R antag-1, CHO parental Ca, OX1R antag-2)
Cc1ccc(S(=O)(=O)/N=C2/NC(=O)/C(=C/c3ccncc3)S2)cc1	none
CCCCN(CCCC)C(=O)c1sc2nc(N3CCOCC3)c3c(c2c1N)CCCC3	none
CC1CC(C)CN(CCCNC(=O)C2CCN(c3ncnc4c3sc3cccc(F)c34)CC2)C1 (configuration not stated)	OX1R antag-2 54.8 (no result: TAAR1 antagonist, TAAR1 agonist)
O=C(/C=C/c1ccc(Cl)c([N+](=O)[O-])c1)Nc1cccc(NC(=O)c2ccco2)c1	TAAR1 antagonist 69.5, OX1R antag-2 57.6
O=C(Nc1ccc(Cl)cc1)Nc1cccc2nsnc12	OX1R antag-2 44
Cc1csc(=O)n1CCC(=O)OCc1nnc(-c2ccc([N+](=O)[O-])cc2)o1	OX1R antag-2 49.9 (no result: GPR7 antagonist)
N#CC1=C2SCC(O)(c3ccccc3)N2C(=O)CC1c1ccccc1 (configuration not stated)	GPR7 antagonist 17
CCN(CC)S(=O)(=O)c1cccc(NC(=O)COC(=O)c2cc(C)oc2C)c1	none
COc1ccc(N(Cc2cc3cc(OC)ccc3[nH]c2=O)S(=O)(=O)c2ccc(NC(C)=O)cc2)cc1	TAAR1 antagonist 57.7
Cc1cc(C)nc(/N=C(\N)Nc2ccc(S(=O)(=O)O)cc2)n1	none (no result: OX1R antag-1, CHO parental Ca, OX1R antag-2)
O=C(COC(=O)C1=COCCO1)NC(=O)c1ccc(OC(F)F)cc1	none
CCOC(=O)C1CCCN(C(=O)c2cn(C)c3ccc(S(=O)(=O)N(C)C)cc3c2=O)C1 (configuration not stated)	none
COc1ccc(C(=O)Nc2ccccc2C(=O)N2CCOCC2)cc1OC	none
COc1ccc(CNC(=O)CN(c2ccc(C)cc2)S(=O)(=O)c2c(C)noc2C)cc1	OX1R antag-2 43.7
CC(C)(C)c1ccc(CC(=O)N2CCC2(C)C(=O)Nc2cnc3ccccc3c2)cc1 (configuration not stated)	TAAR1 antagonist 52.6 (no result: OX1R antag-1, GPR7 antagonist, CHO parental Ca, OX1R antag-2)
CC(=O)N(Cc1ccccc1)c1ncc2c(n1)c(=O)c(C#N)c1ccccn12	OX1R antag-2 63
O=[N+]([O-])c1ccc(Sc2nc3ccccc3o2)c([N+](=O)[O-])c1	OX1R antag-2 36.8
Cc1ccccc1C(=O)NC(=S)N(CCO)Cc1ccccc1	none
Cc1ccc(F)cc1N=Cc1c(O)c2ccccc2oc1=O	OX1R antag-2 58 (no result: TAAR1 antagonist, TAAR1 agonist)

Screening results as filed in PubChem.
